Measured values from ChEMBL document CHEMBL4184311, “Design, synthesis, and evaluation of simple phenol amides as ERRγ agonists” (Bioorg Med Chem Lett, 2018).
Calls of active or inactive are those of the source. The rule behind the calls is not given here.

Experiments:
[1] = biological target: T1, Estrogen-related receptor gamma (Homo sapiens, UniProt P62508); assay: Agonist activity at human N-terminal alphaHis-SUMO-tagged ERRgamma-LBD (229 to 458 residues) expressed in Escherichia coli BL21 gold (DE3) cells assessed as decrease in RIP140 peptide recruitment after 2 hrs by TR-FRET assay; settings: read-out: EC50
T1 sequence (P62508 whole entry): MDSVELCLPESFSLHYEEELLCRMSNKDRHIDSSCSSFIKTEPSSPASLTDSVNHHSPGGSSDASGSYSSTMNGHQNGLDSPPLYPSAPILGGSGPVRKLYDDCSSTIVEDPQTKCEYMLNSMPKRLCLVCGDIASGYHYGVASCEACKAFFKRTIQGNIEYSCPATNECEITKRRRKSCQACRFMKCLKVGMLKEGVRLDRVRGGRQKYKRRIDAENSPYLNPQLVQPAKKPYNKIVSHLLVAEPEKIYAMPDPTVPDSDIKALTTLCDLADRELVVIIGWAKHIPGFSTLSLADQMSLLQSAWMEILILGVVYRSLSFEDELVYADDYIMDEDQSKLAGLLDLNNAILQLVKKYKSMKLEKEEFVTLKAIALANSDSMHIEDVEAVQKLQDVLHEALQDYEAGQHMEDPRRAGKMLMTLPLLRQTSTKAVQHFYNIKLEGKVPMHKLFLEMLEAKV
Outline: (§1)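 Terbium/fluorescein TR-FRET read-out: excitation 340 nm, emission 520 nm (fluorescein) and 490 nm (terbium). The 520/490 nm ratio is expressed as fold change over a DMSO-only control. Values are the arithmetic mean of at least two separate runs.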

[2] = Half life in human liver microsomes at 1 uM in presence of NADPH by LC-MS/MS analysis; type: ADME, microsome
[3] = Half life in mouse liver microsomes at 1 uM in presence of NADPH by LC-MS/MS analysis; type: ADME, microsome
[4] = Half life in rat liver microsomes at 1 uM in presence of NADPH by LC-MS/MS analysis; type: ADME, microsome
[5] = biological target: T2, Steroid hormone receptor ERR1 (Homo sapiens) (UniProt P11474); assay: Agonist activity at alphaHis-SUMO-tagged ERRalpha-LBD (unknown origin) assessed as decrease in RIP140 peptide recruitment by TR-FRET assay
T2 sequence (whole entry): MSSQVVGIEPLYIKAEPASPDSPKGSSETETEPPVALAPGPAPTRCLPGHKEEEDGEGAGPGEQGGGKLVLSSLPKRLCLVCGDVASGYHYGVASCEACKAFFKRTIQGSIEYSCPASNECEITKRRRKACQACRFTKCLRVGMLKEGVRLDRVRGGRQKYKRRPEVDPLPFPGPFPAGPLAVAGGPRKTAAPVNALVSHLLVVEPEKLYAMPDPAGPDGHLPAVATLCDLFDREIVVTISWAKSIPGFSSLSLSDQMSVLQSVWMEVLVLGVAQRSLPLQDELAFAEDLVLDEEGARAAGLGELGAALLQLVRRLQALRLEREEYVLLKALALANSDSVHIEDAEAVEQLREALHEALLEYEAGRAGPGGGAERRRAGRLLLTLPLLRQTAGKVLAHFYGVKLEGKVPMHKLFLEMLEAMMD
Outline: (§2)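 Terbium/fluorescein TR-FRET read-out: excitation 340 nm, emission 520 nm (fluorescein) and 490 nm (terbium). The 520/490 nm ratio is expressed as fold change over a DMSO-only control and plotted against concentration to give EC50.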

[6] = biological target: T3, Steroid hormone receptor ERR2 (Homo sapiens, UniProt O95718); assay: Agonist activity at alphaHis-SUMO-tagged ERRbeta-LBD (unknown origin) assessed as decrease in RIP140 peptide recruitment by TR-FRET assay; outline: as §2
T3 sequence (O95718 whole entry): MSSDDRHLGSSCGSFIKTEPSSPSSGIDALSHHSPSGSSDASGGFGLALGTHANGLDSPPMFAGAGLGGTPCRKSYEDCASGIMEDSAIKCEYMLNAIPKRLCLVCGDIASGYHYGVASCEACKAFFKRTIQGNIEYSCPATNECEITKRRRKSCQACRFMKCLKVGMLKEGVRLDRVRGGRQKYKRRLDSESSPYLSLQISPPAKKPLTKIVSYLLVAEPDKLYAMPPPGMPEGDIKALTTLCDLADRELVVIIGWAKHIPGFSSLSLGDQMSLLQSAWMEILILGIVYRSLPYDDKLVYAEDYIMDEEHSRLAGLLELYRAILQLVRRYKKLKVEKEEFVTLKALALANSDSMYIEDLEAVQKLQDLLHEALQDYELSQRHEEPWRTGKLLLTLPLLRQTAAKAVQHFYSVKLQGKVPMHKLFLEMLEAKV

[7] = species: Homo sapiens; assay: Selectivity ratio of EC50 for alphaHis-SUMO-tagged ERRbeta-LBD (unknown origin) to EC50 for human N-terminal alphaHis-SUMO-tagged ERRgamma-LBD (229 to 458 residues) expressed in Escherichia coli BL21 gold (DE3) cells
[8] = biological target: T1, Estrogen-related receptor gamma; assay: Partial agonist activity at human N-terminal alphaHis-SUMO-tagged ERRgamma-LBD (229 to 458 residues) expressed in Escherichia coli BL21 gold (DE3) cells assessed as increase in RIP140 peptide recruitment after 2 hrs by TR-FRET assay
[9] = biological target: T1, Estrogen-related receptor gamma; assay: Inverse agonist activity at human N-terminal alphaHis-SUMO-tagged ERRgamma-LBD (229 to 458 residues) expressed in Escherichia coli BL21 gold (DE3) cells assessed as decrease in RIP140 peptide recruitment after 2 hrs by TR-FRET assay; outline: as §1
[10] = biological target: T1, Estrogen-related receptor gamma; assay: Agonist activity at Gal4 fused ERRgamma-LBD (unknown origin) expressed in HEK293T cells after 20 hrs by UAS-luciferase reporter gene assay; type: cell-based
Outline: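 HEK293T cells carrying Gal4-ERRγ fusion with UAS-luciferase reporter; compounds run as concentration-response curves; counterscreened in parallel against Gal4-VP16::UAS-Luc to flag non-specific activation.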

CCN(CC)c1ccc(CCNC(=O)c2ccc(O)cc2)cc1
EC50 [1]: 390 nM | t1/2 [2]: 3.1 min | t1/2 [3]: 2.2 min | t1/2 [4]: 3.9 min | Activity [5]: inactive | EC50 [6]: 630 nM

CC(C)(C)c1ccc(CCNC(=O)c2ccc(O)cc2N)cc1
EC50 [6]: 45 nM | Ratio EC50 [7]: 7 to 8 | EC50 [8]: 300 nM

CC(C)(C)c1ccc(CCNC(=O)c2ccccc2O)cc1
EC50 [9]: 2900 nM

CC(C)(C)c1ccc(CCNC(=O)c2ccc(O)cc2Cl)cc1
EC50 [1]: 950 nM | t1/2 [2]: 2.9 min | t1/2 [3]: 1.2 min | t1/2 [4]: 1.1 min | EC50 [6]: 31 nM | Ratio EC50 [7]: 30 to 40

CC(C)(C)c1ccc(CCNC(=O)c2ccc(O)cc2)cc1
EC50 [1]: 700 nM | EC50 [10]: 4700 nM | t1/2 [2]: 6.8 min | t1/2 [3]: 3.3 min | t1/2 [4]: 1.6 min | Activity [5]: inactive | EC50 [6]: 90 nM | Ratio EC50 [7]: 7 to 8

CC(C)(C)c1ccc(CCNC(=O)Cc2ccc(O)cc2)cc1
EC50 [1]: 950 nM | Activity [5]: inactive | EC50 [6]: 2700 nM

Cc1cc(O)ccc1C(=O)NCCc1ccc(C(C)(C)C)cc1
EC50 [1]: 760 nM | t1/2 [2]: 3.6 min | t1/2 [3]: 1.5 min | t1/2 [4]: 1.5 min | EC50 [6]: 20 nM | Ratio EC50 [7]: 30 to 40
